Solubility and Concentration data for 20 molecules are collected here from ChEMBL document CHEMBL1124547, “Prodrugs of the selective antiherpesvirus agent 9-[4-hydroxy-3-(hydroxymethyl)but-1-yl]guanine (BRL 39123) with improved gastrointestinal absorption properties” (J Med Chem, 1989).

Data set [1] is described as follows: Aqueous solubility at 25 degrees Centigrade. It counts as physicochemical. The following applies: water; read-out: S.
Data set [2] concerns Mus musculus. Kind of data set: Concentration of 2-Amino-9-(4-hydroxy-3-hydroxymethyl)but-1-yl)purine in blood of mice after 1 hour upon oral administration. It counts as functional, organism-based. Summed up: (§1)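 Single oral gavage dose of 0.2 mmol/kg in 0.1 mL 1% (carboxymethyl)cellulose to female Balb/c mice (20 g), fasted 18 h. Heparinized cardiac-puncture blood was taken at 0.25, 1 and 3 h, pooled equally from three mice per time point, and deproteinized with an equal volume of 16% TCA. Supernatant was neutralized with NaHCO3 and run on C18 HPLC in duplicate in 5 mM KH2PO4. The 2-aminopurine was read at 310 nm; detection limit 1 μM.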

The subject of data set [3] is Mus musculus. Description: Concentration of 2-Amino-9-(4-hydroxy-3-hydroxymethyl)but-1-yl)purine in blood of mice after 3 hours upon oral administration. It counts as functional, organism-based. Summed up: as §1
Data set [4] concerns Mus musculus. Description: Concentration of 2-Amino-9-(4-hydroxy-3-hydroxymethyl)but-1-yl)purine in blood of mice after 0.25 hours upon oral administration. Format: functional, organism-based. The method in brief: as §1
The subject of data set [5] is Mus musculus. Kind of data set: Concentration of 9-[4-Hydroxy-3-(hydroxymethyl)but-1-yl)guanine in blood of mice after 0.25 hours upon oral administration. Format: functional, organism-based. The method in brief:
(§2)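 Female Balb/c mice (20 g), food withheld 18 h, got one oral gavage dose of 0.2 mmol/kg in 0.1 mL 1% (carboxymethyl)cellulose. Blood was drawn by heparinized cardiac puncture at 0.25, 1 and 3 h, with three mice pooled per time point. It was treated with an equal volume of 16% TCA, centrifuged and NaHCO3-neutralized. The guanine analyte was measured by C18 HPLC at 254 nm in duplicate.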

Data set [6] concerns Mus musculus. Description: Concentration of 9-[4-Hydroxy-3-(hydroxymethyl)but-1-yl)guanine in blood of mice after 1 hour upon oral administration. Format: functional, organism-based. Summed up:
as §2

Data set [7] relates to Mus musculus. Kind of data set: Concentration of 9-[4-Hydroxy-3-(hydroxymethyl)but-1-yl)guanine in blood of mice after 3 hours upon oral administration. It counts as functional, organism-based. The method in brief:
as §2

Data set [8] deals with Mus musculus. Description: Concentration of 9-[4-Hydroxy-3-(hydroxymethyl)but-1-yl)guanine in blood of mice after 3 hour upon oral administration. It counts as functional, organism-based. The method in brief:
as §2

The test system of data set [9] is Mus musculus. Kind of data set: Concentration of 2-Amino-9-(4-hydroxy-3-hydroxymethyl)but-1-yl)purine in blood of mice after 1 hours upon oral administration. Format: functional, organism-based. Summed up: as §1
The nature of data set [10]: Solubility in water. As to conditions: read-out: S. It counts as physicochemical.

Converted amounts (≈) assume the structure as drawn.

For `Nc1nc2c(ncn2CCC(CO)CO)c(=O)[nH]1` [PENCICLOVIR], the solubility in data set [1] was 3 mg/mL (≈ 11.8 mM).
For `Nc1nc(OCc2ccccc2)c2ncn(CCC(CO)CO)c2n1`, the Concentration in data set [2] is 2 µM; in data set [3] it was < 1 µM; in [4], 3 µM; in data set [5] it was 1.8 µM; in data set [6], 2.1 µM; in data set [7], 0.5 µM.
On to `CCOc1nc(N)nc2c1ncn2CCC(CO)CO`, for which the Concentration was 11 µM in data set [2]; < 1 µM in data set [3]; 25 µM in [4]; 6.8 µM in [5]; 8 µM in data set [6]; 0.9 µM in data set [7].
Turning to `Nc1ncc2ncn(CCC(CO)CO)c2n1` [6-DEOXY PENCICLOVIR], the Concentration in [2] came out at 4 µM; in data set [3], 1 µM; in data set [4] it was 8 µM; in data set [5] it was 16 µM; in data set [6] it was 13 µM; in data set [7] it was 3.2 µM. In addition, in data set [1], the solubility was 120 mg/mL (≈ 506 mM).
As to `CC(C)Oc1nc(N)nc2c1ncn2CCC(CO)CO`, the Concentration in data set [2] was 12 µM; in [3] it was 1 µM; in data set [4] it was 43 µM; in data set [5], 9.2 µM; in data set [6] it was 3.8 µM; in [7], < 0.5 µM.
As to `CCC(=O)OCC(CCn1cnc2c(O)nc(N)nc21)COC(=O)CC`, the solubility in [1] is 1.2 mg/mL (≈ 3.28 mM).
With `Nc1ncc2ncn(CCC(CO)COP(=O)(O)O)c2n1` (stereo unspecified), the Concentration was determined as 1 µM in data set [3]; 5.2 µM in data set [8]; 4 µM in data set [4]; 8 µM in [9]; 8.7 µM in [5]; 17 µM in [6].
Turning to `CC1(C)OCC(CCn2cnc3cnc(N)nc32)CO1`, the Concentration is 1 µM in data set [3]; 33 µM in data set [4]; 4 µM in data set [9]; 33 µM in data set [5]; 11 µM in data set [6]; 3.2 µM in data set [7].
Turning to `CCCC(=O)OCC(CO)CCn1cnc2cnc(N)nc21` (stereo unspecified), the Concentration in [2] was 7 µM; in data set [3] it was < 1 µM; in data set [4] it was 57 µM; in data set [5], 64 µM; in data set [6] it was 28 µM; in [7] it was 2 µM.
Turning to `Nc1ncc2ncn(CCC(CO)COC(=O)c3ccccc3)c2n1` (stereo unspecified), the Concentration is 8 µM in [2]; < 1 µM in [3]; 71 µM in data set [4]; 63 µM in data set [5]; 26 µM in data set [6]; 1.1 µM in data set [7].
Consider `COC(=O)OCC(CO)CCn1cnc2cnc(N)nc21` (stereo unspecified), for which the Concentration was 4 µM in data set [2]; < 1 µM in data set [3]; 55 µM in [4]; 54 µM in [5]; 22 µM in data set [6]; 2.6 µM in data set [7].
`Nc1nc(Oc2ccccc2)c2ncn(CCC(CO)CO)c2n1`: the Concentration was 7 µM in data set [2]; < 1 µM in data set [3]; 8 µM in [4]; < 0.5 µM in [5]; < 0.5 µM in data set [6]; < 0.5 µM in data set [7].
`Nc1ncc2ncn(CCC3COP(=O)(O)OC3)c2n1` (stereo unspecified): the Concentration was < 1 µM in [2]; < 1 µM in data set [3]; < 1 µM in data set [4]; 1 µM in [5]; 1 µM in data set [6]; 2.6 µM in [7].
With `CC(=O)OCC(CO)CCn1cnc2cnc(N)nc21` (stereo unspecified), the Concentration in data set [2] was 3 µM; in data set [3] it was < 1 µM; in data set [4], 38 µM; in data set [5], 51 µM; in data set [6] it was 20 µM; in data set [7], 1.2 µM.
On to `CCC(=O)OCC(CCn1cnc2cnc(N)nc21)COC(=O)CC`, for which the Concentration in [2] was 9 µM; in data set [3], < 1 µM; in data set [4] it was 92 µM; in data set [5] it was 79 µM; in data set [6], 26 µM; in [7], 2.1 µM. Also, the solubility in [1] is 19 mg/mL (≈ 54.4 mM).
For the molecule `COc1nc(N)nc2c1ncn2CCC(CO)CO`, the Concentration in data set [2] was 7 µM; in data set [3], 2 µM; in [4], 8 µM; in data set [5], 0.6 µM; in data set [6] it was 0.9 µM; in data set [7], < 0.5 µM.
As to `CCCCOc1nc(N)nc2c1ncn2CCC(CO)CO`, the Concentration in data set [2] was 11 µM; in data set [3] it was 1 µM; in data set [4], 19 µM; in data set [5], 5.7 µM; in data set [6], 5.2 µM; in data set [7], < 0.5 µM.
Regarding `CC(=O)OCC(CCn1cnc2c(O)nc(N)nc21)COC(C)=O`, the solubility in data set [1] is 6.7 mg/mL (≈ 19.9 mM).
For `CC(=O)OCC(CCn1cnc2cnc(N)nc21)COC(C)=O` [FAMCICLOVIR], the Concentration is 3 µM in [2]; < 1 µM in [3]; 69 µM in [4]; 74 µM in data set [5]; 17 µM in data set [6]; 1.1 µM in [7]. The solubility in [10] is 20 mg/mL (≈ 62.2 mM); in data set [1] it was > 300 mg/mL.
With `Nc1nc(O)c2ncn(CCC(CO)CO)c2n1`, the Concentration was determined as 4.9 µM in data set [5], 4 µM in data set [6] and 1.1 µM in data set [7].
